# Screening data from PubChem BioAssay.
# Most compounds without a hit are left out; they make up all but 1.9% or so of the library.
# Furin inhibitor: human furin inhibitors, primary screen, biochemical, fluorescence intensity; P09958; purified furin, fluorogenic substrate cleavage; inhibition, % at 20 µM or 30 µM; 220,000 tested, 0.061% active; AID 463115, 2010; in the data active means inhibition above about 25%
# HSV augment: enhancers of HSV replication in host cells, fold increase, host cell viability. HSV replication augmentation in cells. maximum fold increase. 220,000 tested, 0.005% active. AID 1956, 2009; in the data active means maximum fold increase above about 1.5; inconclusive means no clear call, values can overlap the other calls; tested in PC3 cells
# b-catenin transl: modulators of beta-catenin nuclear translocation, primary screen, imaging, HeLa cells, immunofluorescence, high-content. AID 1665, 2009. nuclear translocation activity, % at 5 µM. 190,000 tested, 0.3% active;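 active means nuclear translocation activity above 50% at 5 µM, with a well cell count of 50 or more; inconclusive means wells under 50 cells across six images, flagged as toxic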;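 further: per-cell ratio of nuclear to cytoplasmic median beta-catenin stain intensity; plate controls were DMSO negative control for no effect and GSK-3 inhibitor IX positive control for full effect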
#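 test system = HeLa cells, endogenous beta-catenin | dosing = single 5 µM dose plus 0.02–20 µM confirmation series | times = compound treatment 24 h, 37°C, 5% CO2 | technique = beta-catenin immunofluorescence imaging with DAPI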
# MT stabilizer: microtubule stabilizers in HeLa cells, primary screen, imaging, high-content imaging | HeLa tubulin immunostaining HCS, 24 h; share of cells brighter than vehicle mean+2SD | % tubulin-high responders, % at 10 µM | 200,000 tested, 0.83% active | AID 2205, 2009;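 active means plate Z-score above 3 for both tubulin-high and condensed-nucleus cell shares, with cell loss under 80%, at 10 µM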;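 further: anti alpha tubulin signal scored within the nucleus-defined area of each cell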
# Ins promoter up: insulin promoter activators in MIN6 cells, imaging, high-content screening, mouse beta cells; z-score at 5 µM; MIN6 insulin promoter-GFP reporter; active compounds read high; 190,000 tested, 0.3% active;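 active means z-score above 3 at 5 µM with at least 500 cells counted in the well; inconclusive means wells under 500 cells, flagged as cytotoxic or low count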
# Autophagy HCS: autophagy modulators in MEF cells, primary screen, imaging, high-content, MEF GFP-LC3. MEF GFP-LC3 puncta imaging; test concentration mostly 10 µM. calls only at 10 µM (by protocol). 190,000 tested, 0.98% active;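 active means percentage of spot-positive cells more than 3 SD above its plate mean, without a fluorescence outlier flag or 80% toxicity; inconclusive means no clear call, values can overlap the other calls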;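 further: spot-positive cell cutoff set from DMSO-treated cells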
# The depositor's hits bear a star; i = inactive; ? = inconclusive; nt = not tested or not shown; + = active, no number.
SMILES,Furin inhibitor,HSV augment,b-catenin transl,MT stabilizer,Ins promoter up,Autophagy HCS
CC(=O)c1sc2nsc(SCCN3CCCC3)c2c1N,-24.3,i,-0.8,nt,-0.06,nt
Fc1ccc(Br)cc1C1C=C(c2cccnc2)Nc2ncnn21 (centres undefined),-9.8,i,nt,18.2*,0.43,i
Cc1cc(C(=O)OCC(=O)NCc2ccco2)c(C)n1-c1ccc(F)cc1,-17.6,i,81.8*,16.8*,-0.88,i
Cc1c(NC(=O)c2cc3c(s2)-c2ccccc2OC3)cccc1[N+](=O)[O-],-35.6,i,-0.9,4.4,0.21,+
COc1ccc(CC(=O)NC2CCCc3ccccc32)cc1 (centres undefined),-9.0,i,0.7,3.7,-0.99,i
COc1cc(C(=O)NC(=S)Nc2ccccc2[N+](=O)[O-])cc(OC)c1OC,-20.4,i,-4.4,1.0,-0.02,i
O=C(c1cccc(S(=O)(=O)N2CCOCC2)c1)N1CCCC1,-25.2,i,-4.4,1.8,0.64,i
COc1ccc(C2CC(=O)C(C3NCCc4ccccc43)=C(O)C2n2cncn2)cc1 (centres undefined),-25.2,i,-0.2,2.4,0.02,i
COC(=O)c1ccc2c(c1)C(C)(C)C(/C=C/c1ccc(OC)c(OC)c1OC)=[N+]2C,-11.1,i,-4.2,3.3,?,+
COC1=C(c2ccccc2)C(=O)c2ccccc2C1=O,-10.1,i,1.3,3.0,-1.13,i
CCOC(=O)/C(=C\c1ccc([N+](=O)[O-])o1)NC(=O)c1ccccc1,-1.7,i,nt,1.3,-0.92,+
CC(=O)c1ccc(NC(=O)Nc2ccc3c(c2)nc(C)n3C)cc1,-23.3,i,0.7,2.8,0.36,+
Cc1oc(C)c2c(=O)ccc3c(c12)OC(N)=C(C#N)C3c1ccccc1 (centres undefined),-29.5,i,1.1,6.2,nt,+
COC(=O)CN1C(=O)C(O)(CC(=O)c2ccc(C)o2)c2ccccc21 (centres undefined),-24.2,i,0.3,3.1,0.55,i
CC1(C)CC(=O)C(C=Nc2cccnc2/N=C/C2=C(O)CC(C)(C)CC2=O)=C(O)C1,54.7*,i,1.3,3.9,-0.56,i
Nc1nc(CN2CCCCCC2)nc(Nc2ccccc2)n1,-8.1,i,1.1,3.5,-0.62,i
CCCCOC(=O)c1[nH]c2c(c1C)C(=O)CC(c1cc(OC)c(OC)c(OC)c1)C2 (centres undefined),-16.1,i,-0.8,5.8,-2.12,i
Cc1cc(NC(=O)CSc2nncn2-c2ccccc2)no1,-17.1,i,0.7,2.9,-0.01,i
CN(C)c1oc(-c2ccccc2[N+](=O)[O-])nc1C#N,-21.7,i,-3.8,nt,-0.71,nt
COc1ccc(CCc2nnc(CCC(=O)N(C)Cc3ccnc4ccccc34)o2)cc1,-15.8,nt,2.7,1.9,-1.71,i
CCOC(=O)C1=C(C)N(CCCC(=O)O)C(=O)NC1c1cc2ccccc2c2ccccc12 (centres undefined),nt,i,nt,nt,nt,nt
C=CCc1cc(Cl)ccc1OCCOCCNC(C)(C)C,-20.1,i,0.8,2.9,-1.82,+
CN(C(=O)c1ccc(C#N)cc1)c1nnc(-c2cnccn2)s1,-19.1,i,1.4,nt,-0.32,nt
Nc1cc(=O)[nH]c(SCC(=O)Nc2nc3ccc([N+](=O)[O-])cc3s2)n1,-11.0,i,1.2,1.5,-0.15,+
CCOC(=O)c1c(Nc2ccc(Cl)cc2)sc(/C=C2\C=Nc3ccccc32)c1O,-21.2,i,-1.4,2.3,nt,+
Cc1cccc(N2CCN(C(=O)c3ccc(Cl)c(S(=O)(=O)NCc4ccco4)c3)CC2)c1C,-0.3,nt,0.8,42.5*,-0.63,i
O=C(Nc1ccccc1)C1=C(c2ccccc2)S(=O)(=O)CCS1(=O)=O,-34.5,i,3.1,1.6,nt,i
COc1cccc(NC(=O)c2cc([N+](=O)[O-])ccc2NC(=O)CNCC2CCCO2)c1 (centres undefined),-9.2,i,-1.1,2.3,-0.47,+
CCc1ccc(C(=O)/C=C/c2ccc([N+](=O)[O-])o2)cc1,-12.1,i,nt,0.3,0.16,+
